From ChEMBL document CHEMBL2331221, “Potent elastase inhibitors from cyanobacteria: structural basis and mechanisms mediating cytoprotective and anti-inflammatory effects in bronchial epithelial cells” (J Med Chem, 2013)
The source made the active and inactive calls. The rule behind the calls is not given here.

What was measured:
[1] = Inhibition of human pancreatic Chymotrypsin using Suc-AAPF-pNa substrate incubated for 15 mins prior to substrate addition measured for 2 hrs
Summary of the method: (§1)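 Protease panel screen: enzyme and inhibitor preincubated 15 min in reaction buffer, then substrate added; reaction followed for 2 h and the initial linear part of the progress curve used for activity. Enzyme, substrate, buffer and detection details are given only in a supporting table.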

[2] = target: Disintegrin and metalloproteinase domain-containing protein 9 (Homo sapiens) (UniProt Q13443); assay: Inhibition of ADAM9 (unknown origin) using MCA-PLAQAV-Dpa-RSSSR-[…] substrate assessed as residual activity at 10 uM incubated for 15 mins prior to substrate addition measured for 2 hrs
Chain of Disintegrin and metalloproteinase domain-containing protein 9 (Homo sapiens) (Q13443 whole entry, the tested form may be a part): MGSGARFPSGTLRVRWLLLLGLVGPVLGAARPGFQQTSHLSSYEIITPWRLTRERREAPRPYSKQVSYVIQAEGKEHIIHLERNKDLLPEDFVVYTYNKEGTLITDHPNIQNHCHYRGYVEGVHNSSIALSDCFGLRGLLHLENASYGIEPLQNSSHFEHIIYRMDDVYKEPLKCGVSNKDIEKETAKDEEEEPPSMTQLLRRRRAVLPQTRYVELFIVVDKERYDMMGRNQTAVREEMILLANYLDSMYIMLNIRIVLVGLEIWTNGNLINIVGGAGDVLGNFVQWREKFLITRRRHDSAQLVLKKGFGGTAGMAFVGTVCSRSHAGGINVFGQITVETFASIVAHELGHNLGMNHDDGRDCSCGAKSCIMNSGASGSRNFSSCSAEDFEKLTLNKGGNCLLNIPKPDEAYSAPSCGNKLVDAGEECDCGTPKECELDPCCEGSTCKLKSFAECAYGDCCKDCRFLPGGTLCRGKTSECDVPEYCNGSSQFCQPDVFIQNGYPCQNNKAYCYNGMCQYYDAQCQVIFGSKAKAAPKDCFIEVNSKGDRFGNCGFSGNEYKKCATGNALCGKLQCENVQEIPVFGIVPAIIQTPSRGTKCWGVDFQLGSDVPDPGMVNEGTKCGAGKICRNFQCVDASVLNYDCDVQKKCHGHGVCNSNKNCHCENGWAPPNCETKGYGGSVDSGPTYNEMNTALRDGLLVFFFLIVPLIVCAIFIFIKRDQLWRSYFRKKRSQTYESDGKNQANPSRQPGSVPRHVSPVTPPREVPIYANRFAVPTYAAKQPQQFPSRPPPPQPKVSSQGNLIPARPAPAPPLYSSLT
Summary of the method: (§2)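 Protease panel screen: enzyme and test inhibitor preincubated 15 min in the enzyme's reaction buffer, then substrate added. Reaction followed for 2 h, and activity was taken from the initial linear portion of the progress-curve slope. Enzyme, substrate, buffer and detection conditions for each target are given only in the paper's supporting table.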

[3] = target: Stromelysin-3 (Homo sapiens) (UniProt P24347); assay: Inhibition of MMP11 (unknown origin) using (5-FAM/QXLTM) FRET peptide substrate assessed as residual activity at 10 uM incubated for 15 mins prior to substrate addition measured for 2 hrs; summary of the method: as §2
[4] = target: Cathepsin L2 (Homo sapiens) (UniProt O60911); assay: Inhibition of Cathepsin V (unknown origin) using Z-FR-AMC substrate assessed as residual activity at 10 uM incubated for 15 mins prior to substrate addition measured for 2 hrs; summary of the method: as §2
[5] = target: Interstitial collagenase (Homo sapiens) (UniProt P03956); assay: Inhibition of MMP1 (unknown origin) using (5-FAM/QXLTM) FRET peptide substrate assessed as residual activity at 10 uM incubated for 15 mins prior to substrate addition measured for 2 hrs; summary of the method: as §2
[6] = target: Chymase (Homo sapiens, UniProt P23946); assay: Inhibition of Chymase (unknown origin) using Suc-AAPF-AMC substrate incubated for 15 mins prior to substrate addition measured for 2 hrs; summary of the method: as §2
Chain of Chymase (P23946 whole entry): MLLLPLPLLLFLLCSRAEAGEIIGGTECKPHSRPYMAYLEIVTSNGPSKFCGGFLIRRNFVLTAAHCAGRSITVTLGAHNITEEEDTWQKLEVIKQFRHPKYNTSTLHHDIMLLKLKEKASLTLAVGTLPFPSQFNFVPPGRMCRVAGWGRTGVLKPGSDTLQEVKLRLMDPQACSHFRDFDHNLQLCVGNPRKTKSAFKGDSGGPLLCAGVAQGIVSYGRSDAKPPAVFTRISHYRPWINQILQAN

[7] = target: Dipeptidyl peptidase 1 (Homo sapiens) (UniProt P53634); assay: Inhibition of Cathepsin C (unknown origin) using Z-FR-AMC substrate assessed as residual activity at 10 uM incubated for 15 mins prior to substrate addition measured for 2 hrs; summary of the method: as §2
Chain of Dipeptidyl peptidase 1 (Homo sapiens) (P53634 25-134 limits assumed): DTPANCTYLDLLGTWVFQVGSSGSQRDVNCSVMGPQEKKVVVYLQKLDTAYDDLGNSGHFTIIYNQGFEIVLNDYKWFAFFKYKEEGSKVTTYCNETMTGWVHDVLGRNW
Chain of Dipeptidyl peptidase 1 (Homo sapiens) (P53634 231-394 limits assumed): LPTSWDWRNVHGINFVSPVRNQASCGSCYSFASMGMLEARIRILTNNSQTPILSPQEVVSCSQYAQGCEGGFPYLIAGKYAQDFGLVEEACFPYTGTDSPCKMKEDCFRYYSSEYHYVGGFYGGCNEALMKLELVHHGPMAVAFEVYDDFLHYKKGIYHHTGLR
Chain of Dipeptidyl peptidase 1 (Homo sapiens) (P53634 395-463 limits assumed): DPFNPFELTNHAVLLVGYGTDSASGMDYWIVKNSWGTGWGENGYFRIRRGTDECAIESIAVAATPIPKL

[8] = Inhibition of human pancreatic chymotrypsin assessed as proteolysis using N-succinyl-Ala-Ala-Pro-Phe-p-nitroanilide substrate incubated for 30 mins prior to substrate addition
[9] = target: Kallikrein-5 (Homo sapiens, UniProt Q9Y337); assay: Inhibition of Kallikrein-5 (unknown origin) using Z-VVR-AMC substrate incubated for 15 mins prior to substrate addition measured for 2 hrs; summary of the method: as §2
Chain of Kallikrein-5 (Q9Y337 whole entry): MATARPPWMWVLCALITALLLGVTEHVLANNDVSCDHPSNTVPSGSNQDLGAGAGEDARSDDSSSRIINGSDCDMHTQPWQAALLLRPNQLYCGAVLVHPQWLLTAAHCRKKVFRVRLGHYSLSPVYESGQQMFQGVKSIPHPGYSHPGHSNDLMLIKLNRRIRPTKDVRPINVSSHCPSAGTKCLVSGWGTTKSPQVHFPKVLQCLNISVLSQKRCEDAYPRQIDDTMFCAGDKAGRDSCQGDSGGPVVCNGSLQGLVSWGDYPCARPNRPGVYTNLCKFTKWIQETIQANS

[10] = target: Vitamin K-dependent protein C (Homo sapiens) (UniProt P04070); assay: Inhibition of Activated Protein C (unknown origin) using Boc-DVLR-ANSNH-C4H9 substrate assessed as residual activity at 10 uM incubated for 15 mins prior to substrate addition measured for 2 hrs; summary of the method: as §2
[11] = target: Neutrophil collagenase (Homo sapiens) (UniProt P22894); assay: Inhibition of MMP8 (unknown origin) using (5-FAM/QXLTM) FRET peptide substrate assessed as residual activity at 10 uM incubated for 15 mins prior to substrate addition measured for 2 hrs; summary of the method: as §1
Chain of Neutrophil collagenase (Homo sapiens) (P22894 101-467 limits assumed): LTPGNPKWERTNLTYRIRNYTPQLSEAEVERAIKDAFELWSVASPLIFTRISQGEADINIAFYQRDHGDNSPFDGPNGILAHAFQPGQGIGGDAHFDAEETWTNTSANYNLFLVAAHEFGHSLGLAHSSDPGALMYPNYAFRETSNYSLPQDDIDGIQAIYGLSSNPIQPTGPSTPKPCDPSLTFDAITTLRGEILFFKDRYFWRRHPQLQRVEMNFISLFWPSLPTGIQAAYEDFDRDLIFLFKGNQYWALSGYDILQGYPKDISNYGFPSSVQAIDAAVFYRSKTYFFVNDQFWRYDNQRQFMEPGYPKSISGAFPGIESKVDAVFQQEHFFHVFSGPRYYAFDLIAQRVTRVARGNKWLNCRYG

[12] = target: Papain (Carica papaya) (UniProt P00784); assay: Inhibition of papaya Papain using Z-FR-AMC substrate assessed as residual activity at 10 uM incubated for 15 mins prior to substrate addition measured for 2 hrs; summary of the method: as §1
Chain of Papain (Carica papaya) (P00784 whole entry): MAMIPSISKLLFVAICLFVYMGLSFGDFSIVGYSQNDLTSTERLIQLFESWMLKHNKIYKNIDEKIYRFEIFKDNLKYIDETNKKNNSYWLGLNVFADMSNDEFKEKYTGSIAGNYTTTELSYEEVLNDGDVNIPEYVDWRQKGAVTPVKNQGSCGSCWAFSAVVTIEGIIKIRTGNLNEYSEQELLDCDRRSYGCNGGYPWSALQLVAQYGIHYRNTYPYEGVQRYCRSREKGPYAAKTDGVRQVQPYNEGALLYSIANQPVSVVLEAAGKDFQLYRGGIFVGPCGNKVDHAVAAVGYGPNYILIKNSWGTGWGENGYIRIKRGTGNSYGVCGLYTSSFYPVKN

[13] = target: Pro-cathepsin H (Homo sapiens) (UniProt P09668); assay: Inhibition of Cathepsin H (unknown origin) using R-AMC substrate assessed as residual activity at 10 uM incubated for 15 mins prior to substrate addition measured for 2 hrs; summary of the method: as §2
Chain of Pro-cathepsin H (Homo sapiens) (P09668 116-335 limits assumed, other chains not shown): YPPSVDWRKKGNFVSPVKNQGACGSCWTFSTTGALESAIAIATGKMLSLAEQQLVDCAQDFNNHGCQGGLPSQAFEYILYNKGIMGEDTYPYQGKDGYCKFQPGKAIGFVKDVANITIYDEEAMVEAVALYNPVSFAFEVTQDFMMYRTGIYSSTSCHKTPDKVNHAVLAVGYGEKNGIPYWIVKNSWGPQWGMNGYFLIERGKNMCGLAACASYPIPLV

[14] = Inhibition of Thrombin alpha (unknown origin) using H-D-CHA -Ala-Arg-AMC.2AcOH substrate incubated for 15 mins prior to substrate addition measured for 2 hrs; design: species or system Homo sapiens; summary of the method: as §1
[15] = target: Cathepsin B (Homo sapiens) (UniProt P07858); assay: Inhibition of Cathepsin B (unknown origin) using Z-FR-AMC substrate assessed as residual activity at 10 uM incubated for 15 mins prior to substrate addition measured for 2 hrs; summary of the method: as §2
[16] = target: Coagulation factor XI (Homo sapiens, UniProt P03951); assay: Inhibition of Factor-11a (unknown origin) using (Boc-Glu(OBzl)-Ala-Arg)-MCA substrate incubated for 15 mins prior to substrate addition measured for 2 hrs; summary of the method: as §2
[17] = organism: Homo sapiens; assay: Inhibition of human pancreatic chymotrypsin assessed as proteolysis using N-succinyl-Ala-Ala-Pro-Phe-p-nitroanilide substrate incubated at 10 uM for 30 mins prior to substrate addition; design: scale not given: the % may be the effect or the level left
Summary of the method: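 Pancreatic chymotrypsin, bovine at 100 μg/mL or human at 50 μg/mL; reaction buffer, enzyme and inhibitor (DMSO) incubated 30 min at room temperature, then substrate added (bovine: N-succinyl-Gly-Gly-Phe-pNA; human: N-succinyl-Ala-Ala-Pro-Phe-pNA). Absorbance read at 405 nm; activity from reaction slope relative to solvent control.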

[18] = target: Kallikrein-8 (Homo sapiens) (UniProt O60259); assay: Inhibition of Kallikrein-8 (unknown origin) using VPR-AMC substrate assessed as residual activity at 10 uM incubated for 15 mins prior to substrate addition measured for 2 hrs; summary of the method: as §2
Chain of Kallikrein-8 (Homo sapiens) (O60259 whole entry): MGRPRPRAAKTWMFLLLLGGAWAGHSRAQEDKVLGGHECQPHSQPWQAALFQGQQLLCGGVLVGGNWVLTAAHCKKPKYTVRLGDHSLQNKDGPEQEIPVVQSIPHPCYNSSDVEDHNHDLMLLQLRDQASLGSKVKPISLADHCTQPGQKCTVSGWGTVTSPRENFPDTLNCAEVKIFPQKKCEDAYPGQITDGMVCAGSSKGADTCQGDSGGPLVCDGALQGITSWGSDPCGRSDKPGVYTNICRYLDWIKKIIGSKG

[19] = target: Beta-secretase 1 (Homo sapiens) (UniProt P56817); assay: Inhibition of BACE1 (unknown origin) using MCA-SEVNLDAEFRK(Dnp)-RR-NH2 substrate assessed as residual activity at 10 uM incubated for 15 mins prior to substrate addition measured for 2 hrs; summary of the method: as §2
Chain of Beta-secretase 1 (Homo sapiens) (P56817 whole entry): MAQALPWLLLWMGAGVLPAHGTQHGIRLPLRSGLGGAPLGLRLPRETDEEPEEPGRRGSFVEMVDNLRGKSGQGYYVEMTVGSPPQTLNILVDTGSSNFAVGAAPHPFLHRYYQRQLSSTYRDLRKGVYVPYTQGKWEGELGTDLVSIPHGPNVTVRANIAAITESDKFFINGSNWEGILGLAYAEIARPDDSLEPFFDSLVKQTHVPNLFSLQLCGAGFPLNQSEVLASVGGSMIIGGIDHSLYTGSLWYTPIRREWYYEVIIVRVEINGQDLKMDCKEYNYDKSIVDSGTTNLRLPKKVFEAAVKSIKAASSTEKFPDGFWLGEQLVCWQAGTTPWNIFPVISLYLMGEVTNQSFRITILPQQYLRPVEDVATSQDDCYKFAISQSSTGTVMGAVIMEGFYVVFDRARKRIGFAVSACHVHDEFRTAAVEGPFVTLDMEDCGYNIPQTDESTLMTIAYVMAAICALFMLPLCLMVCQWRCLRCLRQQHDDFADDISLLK

[20] = target: Kallikrein-1 (Homo sapiens) (UniProt P06870); assay: Inhibition of Kallikrein-1 (unknown origin) using Z-GPR-AMC substrate assessed as residual activity at 10 uM incubated for 15 mins prior to substrate addition measured for 2 hrs; summary of the method: as §2
Chain of Kallikrein-1 (Homo sapiens) (P06870 25-262 limits assumed): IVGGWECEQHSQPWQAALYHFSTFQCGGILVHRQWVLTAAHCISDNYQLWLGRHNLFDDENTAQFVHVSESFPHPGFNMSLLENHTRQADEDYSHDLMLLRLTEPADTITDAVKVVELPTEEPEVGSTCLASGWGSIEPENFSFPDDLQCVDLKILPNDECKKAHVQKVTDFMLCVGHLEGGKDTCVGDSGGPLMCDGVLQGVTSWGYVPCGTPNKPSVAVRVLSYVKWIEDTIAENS

[21] = target: Disintegrin and metalloproteinase domain-containing protein 10 (Homo sapiens) (UniProt O14672); assay: Inhibition of ADAM10 (unknown origin) using MCA-PLAQAV-Dpa-RSSSR-[…] substrate assessed as residual activity at 10 uM incubated for 15 mins prior to substrate addition measured for 2 hrs; summary of the method: as §2
Chain of Disintegrin and metalloproteinase domain-containing protein 10 (Homo sapiens) (O14672 whole entry, the tested form may be a part): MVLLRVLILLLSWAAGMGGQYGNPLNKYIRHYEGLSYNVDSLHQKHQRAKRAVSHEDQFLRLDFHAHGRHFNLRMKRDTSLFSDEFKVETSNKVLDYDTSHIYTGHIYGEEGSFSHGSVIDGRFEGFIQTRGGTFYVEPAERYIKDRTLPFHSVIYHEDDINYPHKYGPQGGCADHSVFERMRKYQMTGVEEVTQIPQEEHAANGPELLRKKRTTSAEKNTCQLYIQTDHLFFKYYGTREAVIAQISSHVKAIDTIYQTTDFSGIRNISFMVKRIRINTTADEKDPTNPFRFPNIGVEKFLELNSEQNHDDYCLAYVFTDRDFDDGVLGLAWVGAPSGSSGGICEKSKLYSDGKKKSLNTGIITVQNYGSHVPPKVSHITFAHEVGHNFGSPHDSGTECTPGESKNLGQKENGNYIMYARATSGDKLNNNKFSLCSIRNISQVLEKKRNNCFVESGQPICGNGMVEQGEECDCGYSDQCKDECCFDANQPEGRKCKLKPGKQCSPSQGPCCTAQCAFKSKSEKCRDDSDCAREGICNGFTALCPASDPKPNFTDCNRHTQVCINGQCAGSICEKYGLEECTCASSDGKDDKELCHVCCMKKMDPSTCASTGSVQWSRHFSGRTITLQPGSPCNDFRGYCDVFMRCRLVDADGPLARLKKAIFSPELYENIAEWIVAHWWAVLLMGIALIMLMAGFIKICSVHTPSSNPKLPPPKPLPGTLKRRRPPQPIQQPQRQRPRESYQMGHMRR

[22] = target: Urokinase-type plasminogen activator (Homo sapiens) (UniProt P00749); assay: Inhibition of Urokinase (unknown origin) using Bz-b-Ala-Gly-Arg-AMC.AcOH substrate assessed as residual activity at 10 uM incubated for 15 mins prior to substrate addition measured for 2 hrs; summary of the method: as §1
[23] = target: Kallikrein-13 (Homo sapiens) (UniProt Q9UKR3); assay: Inhibition of Kallikrein-13 (unknown origin) using VPR-AMC substrate assessed as residual activity at 10 uM incubated for 15 mins prior to substrate addition measured for 2 hrs; summary of the method: as §2
Chain of Kallikrein-13 (Homo sapiens) (Q9UKR3 whole entry): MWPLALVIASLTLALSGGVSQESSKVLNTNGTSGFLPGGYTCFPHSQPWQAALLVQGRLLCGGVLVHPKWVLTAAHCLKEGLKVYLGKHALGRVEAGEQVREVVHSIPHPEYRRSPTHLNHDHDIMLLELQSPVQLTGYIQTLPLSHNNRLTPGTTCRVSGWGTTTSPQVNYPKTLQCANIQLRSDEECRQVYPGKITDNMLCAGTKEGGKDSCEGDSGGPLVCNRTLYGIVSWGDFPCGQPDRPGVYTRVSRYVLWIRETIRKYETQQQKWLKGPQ

[24] = target: T1, Neutrophil elastase (Homo sapiens) (UniProt P08246); settings: BEAS2B, 100 uM
T1 sequence (whole entry): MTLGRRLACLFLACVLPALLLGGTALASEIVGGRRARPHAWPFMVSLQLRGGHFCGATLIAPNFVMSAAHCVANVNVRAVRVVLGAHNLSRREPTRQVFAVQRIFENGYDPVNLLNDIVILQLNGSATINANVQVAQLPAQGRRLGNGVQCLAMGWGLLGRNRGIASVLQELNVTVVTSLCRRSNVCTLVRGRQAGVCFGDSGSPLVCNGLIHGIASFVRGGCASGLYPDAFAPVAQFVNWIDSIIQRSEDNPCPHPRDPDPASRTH

## C/C=C1\NC(=O)[C@@H](NC(=O)[C@@H](NC(=O)[C@@H](COS(=O)(=O)[O-])OC)C(C)C)[C@@H](C)OC(=O)[C@H]([C@H](C)CC)NC(=O)[C@H](Cc2ccccc2)N(C)C(=O)[C@H](Cc2ccccc2)N2C(=O)[C@H](CC[C@H]2O)NC1=O.[Na+] [Symplostatin 5]
[1]
  pIC50: 6.1
[2]
  Activity: 100%
[3]
  Activity: 100%
[4]
  Activity: 100%
[5]
  Activity: 100%
[6]
  IC50: < 10 µM
[7]
  Activity: 50%
[8]
  IC50: > 10 µM
[9]
  IC50: < 10 µM
[10]
  Activity: 100%
[11]
  Activity: 100%
[12]
  Activity: 100%
[13]
  Activity: 100%
[14]
  pIC50: > 5
[15]
  Activity: 100%
[16]
  IC50: < 10 µM
[17]
  Activity: 53.4%
[18]
  Activity: 50%
[19]
  Activity: 100%
[20]
  Activity: 100%
[21]
  Activity: 100%
[22]
  Activity: 100%
[23]
  Activity: 100%
[24]
  inhibition: inactive
